Data on 24 molecules can be found in ChEMBL document CHEMBL3808307, “Triazolylthioacetamide: A Valid Scaffold for the Development of New Delhi Metallo-β-Lactmase-1 (NDM-1) Inhibitors” (ACS Med Chem Lett, 2016).

In assay [1] the target is Metallo-beta-lactamase type 2 (Bacteroides fragilis) (UniProt P25910). Briefly: Inhibition of Bacteroides fragilis CcrA metallo-beta-lactamase up to 10 uM preincubated for 60 min followed by addition of cefazolin as substrate by spectrometry method. A digest of the protocol:
(§1)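 Purified recombinant MβL preincubated with inhibitor for 60 min, then hydrolysis followed by UV spectrometry. Substrate was cefazolin, or imipenem for ImiS, at 26–160 μM. Inhibitor ranged 15 nM to 10 μM. IC50 was the concentration giving a 50% drop in enzyme activity, calculated from kinetic data.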

Assay [2] deals with T1, Metallo-beta-lactamase type 2 (Klebsiella pneumoniae, UniProt C7C422). Put plainly: Inhibition of Klebsiella pneumoniae metallo-beta-lactamase NDM-1 expressed in Escherichia coli BL21(DE3) cells preincubated for 60 min followed by addition of cefazolin as substrate by spectrometry method. A digest of the protocol:
as §1

The subject of assay [3] is Stenotrophomonas maltophilia. Put plainly: Inhibition of Stenotrphomonas maltophilia metallo-beta-lactamase L1 up to 10 uM preincubated for 60 min followed by addition of cefazolin as substrate by spectrometry method. The essentials:
as §1

The test system of assay [4] is Aeromonas veronii bv. sobria. Briefly: Inhibition of Aeromonas veronii bv. sorbia Metallo-beta-lactamase ImiS up to 10 uM preincubated for 60 min followed by addition of imipenem as substrate by spectrometry method. A digest of the protocol:
as §1

Assay [5] addresses T1, Metallo-beta-lactamase type 2. Put plainly: Mixed type inhibition of Klebsiella pneumoniae metallo-beta-lactamase NDM-1 expressed in Escherichia coli BL21(DE3) cells assessed as hydrolysis of cefazolin preincubated for 60 min followed by addition of cefazolin by Lineweaver-Burk plot analysis. The essentials: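 Purified recombinant NDM-1 preincubated with inhibitor for 60 min. Cefazolin hydrolysis was then followed by UV spectrometry, with substrate varied 26–160 μM and inhibitor at 0, 0.25, 0.5 and 1.0 μM. Mode was taken from Lineweaver–Burk plots. Ki came from replots of slope and intercept […].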

Molecules are shown by their SMILES. Active and inactive are the calls of the source. No cut-off for these calls is given here.

Sequence of Metallo-beta-lactamase type 2 (Bacteroides fragilis) (P25910 whole entry): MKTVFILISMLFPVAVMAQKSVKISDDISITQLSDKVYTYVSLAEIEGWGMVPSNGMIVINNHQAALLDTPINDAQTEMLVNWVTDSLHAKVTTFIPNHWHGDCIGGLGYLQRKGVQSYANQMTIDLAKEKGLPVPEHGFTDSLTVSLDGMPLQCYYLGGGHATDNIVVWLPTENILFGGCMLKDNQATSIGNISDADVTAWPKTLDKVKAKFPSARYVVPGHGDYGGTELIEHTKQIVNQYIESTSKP
T1 sequence (C7C422 whole entry): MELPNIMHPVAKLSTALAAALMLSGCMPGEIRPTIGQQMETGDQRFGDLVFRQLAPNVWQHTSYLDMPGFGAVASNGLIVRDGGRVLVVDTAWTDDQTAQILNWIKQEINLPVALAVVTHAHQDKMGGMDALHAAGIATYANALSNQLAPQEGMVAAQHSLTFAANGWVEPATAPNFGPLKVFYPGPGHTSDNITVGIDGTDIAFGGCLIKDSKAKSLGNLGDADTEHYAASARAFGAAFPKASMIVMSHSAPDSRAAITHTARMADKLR

What is called IC50 is the concentration needed to halve the response being measured. On to `Nc1ccccc1-c1nnc(SCC(=O)Nc2cccc(Cl)c2)[nH]1`, for which the inhibition entry in assay [1], in assay [3] and in assay [4] was “inactive” in each case. Moreover, half-maximal inhibition in assay [2] (IC50) required 230 nM.
Take `O=C(CSc1nnc(-c2ccccc2O)[nH]1)Nc1cccc(Cl)c1`: the inhibition entry in assay [1], in assay [3] and in assay [4] was “inactive” each time. The same molecule yielded an IC50 in assay [2] of 160 nM.
For the molecule `CCc1ccccc1NC(=O)CSc1nnc(-c2ccccc2)[nH]1`, the inhibition entry in assay [1], in assay [3] and in assay [4] was “inactive” in each case. The 50% inhibitory concentration (IC50) in assay [2] is 990 nM.
Consider `CCCCc1ccc(NC(=O)CSc2nnc(-c3ccccc3O)[nH]2)cc1`, for which the inhibition result in assay [1], in assay [3] and in assay [4] was “inactive” each time. The molecule further yielded an IC50 in assay [2] of 160 nM.
`CCCCc1ccc(NC(=O)CSc2nnc(-c3ccc(O)cc3)[nH]2)cc1`: the inhibition result in assay [1], in assay [3] and in assay [4] was “inactive” each time. Further, the IC50 in assay [2] was 480 nM.
On to `O=C(CSc1nnc(-c2ccccc2)[nH]1)Nc1ccccc1Cl`, for which the inhibition entry in assay [1], in assay [3] and in assay [4] was “inactive” in each case. The molecule further came in with an IC50 in assay [2] of 350 nM.
Turning to `Nc1ccccc1-c1nnc(SCC(=O)Nc2ccccc2)[nH]1`, the inhibition entry in assay [1], in assay [3] and in assay [4] was “inactive” each time. In assay [2], this molecule had an IC50 of 330 nM.
On to `CCCCc1ccc(NC(=O)CSc2nnc(-c3ccccc3)[nH]2)cc1`, for which the inhibition entry in assay [1], in assay [3] and in assay [4] was “inactive” in each case. The molecule further showed an IC50 in assay [2] of 150 nM.
With `O=C(CSc1nnc(-c2ccccc2)[nH]1)Nc1ccccc1`, the inhibition result in assay [1], in assay [3] and in assay [4] was “inactive” in each case. The same molecule yielded an IC50 in assay [2] of 170 nM.
A word on the Ki: it is the dissociation constant of the complex between target and ligand, obtained from inhibition or displacement. As to `CCCCc1ccc(NC(=O)CSc2nnc(-c3ccccc3N)[nH]2)cc1`, the inhibition result in assay [1], in assay [3] and in assay [4] was “inactive” in each case. In addition, it took 160 nM to reach half-maximal inhibition in assay [2] (IC50). Moreover, the Ki in assay [5] is 490 nM.
In the case of `O=C(CSc1nnc(-c2ccccc2O)[nH]1)Nc1ccccc1Cl`, the inhibition entry in assay [1], in assay [3] and in assay [4] was “inactive” each time. In assay [2], this molecule gave an IC50 of 980 nM.
Turning to `Cc1ccccc1NC(=O)CSc1nnc(-c2ccccc2)[nH]1`, the inhibition result in assay [1], in assay [3] and in assay [4] was “inactive” throughout. In assay [2], the IC50 came to 190 nM.
As to `O=C(CSc1nnc(-c2ccccc2)[nH]1)Nc1cccc(Cl)c1`, the inhibition entry in assay [1], in assay [3] and in assay [4] was “inactive” each time. The same molecule showed an IC50 in assay [2] of 690 nM.
Consider `O=C(CSc1nnc(-c2ccccc2O)[nH]1)Nc1ccccc1`, for which the inhibition result in assay [1], in assay [3] and in assay [4] was “inactive” in each case. This molecule also came in with an IC50 in assay [2] of 420 nM.
In the case of `Cc1ccccc1NC(=O)CSc1nnc(-c2ccccc2N)[nH]1`, the inhibition entry in assay [1], in assay [3] and in assay [4] was “inactive” each time. For the same molecule, in assay [2], the IC50 turned out to be 1900 nM.
As to `O=C(CSc1nnc(-c2ccc(O)cc2)[nH]1)Nc1ccccc1`, the inhibition result in assay [1], in assay [3] and in assay [4] was “inactive” each time. This molecule also returned an IC50 in assay [2] of 1200 nM.
Regarding `Cc1ccccc1NC(=O)CSc1nnc(-c2ccc(O)cc2)[nH]1`, the inhibition entry in assay [1], in assay [3] and in assay [4] was “inactive” throughout. For the same molecule, the IC50 in assay [2] worked out at 980 nM.
On to `CCc1ccccc1NC(=O)CSc1nnc(-c2ccc(O)cc2)[nH]1`, for which the inhibition result in assay [1], in assay [3] and in assay [4] was “inactive” each time. This molecule displayed an IC50 in assay [2] of 1500 nM.
With `O=C(CSc1nnc(-c2ccc(O)cc2)[nH]1)Nc1cccc(Cl)c1`, the inhibition entry in assay [1], in assay [3] and in assay [4] was “inactive” throughout. 370 nM corresponded to half-maximal inhibition in assay [2] (IC50). Moreover, in assay [5], the Ki came out at 630 nM.
As to `CCc1ccccc1NC(=O)CSc1nnc(-c2ccccc2N)[nH]1`, the inhibition entry in assay [1], in assay [3] and in assay [4] was “inactive” throughout. This molecule also registered an IC50 in assay [2] of 450 nM.
As for `CCc1ccccc1NC(=O)CSc1nnc(-c2ccccc2O)[nH]1`, the inhibition entry in assay [1], in assay [3] and in assay [4] was “inactive” each time. In assay [2], this molecule had an IC50 of 930 nM.
Take `Cc1ccccc1NC(=O)CSc1nnc(-c2ccccc2O)[nH]1`: the inhibition entry in assay [1], in assay [3] and in assay [4] was “inactive” in each case. This molecule also came in with an IC50 in assay [2] of 160 nM.
Regarding `O=C(CSc1nnc(-c2ccc(O)cc2)[nH]1)Nc1ccccc1Cl`, the inhibition entry in assay [1], in assay [3] and in assay [4] was “inactive” in each case. The molecule further yielded an IC50 in assay [2] of 520 nM.
For `Nc1ccccc1-c1nnc(SCC(=O)Nc2ccccc2Cl)[nH]1`, the inhibition entry in assay [1], in assay [3] and in assay [4] was “inactive” each time. The molecule further gave an IC50 in assay [2] of 610 nM.
